Fewer inactive variants are shown than the library holds.
B1: tRNA (parent)
chain: GUUCCGUUGGCGUAAUGGUAACGCGUCUCCCUCCUAAGGAGAAGACUGCGGGUUCGAGUCCCGUACGGAACG

Variants of: B1
Experiment: yeast fitness relative to wild type (ratio to wild type); higher = fitter; tRNA-Arg(CCU), competitive growth, 37 C, YPD
Procedure, shortened: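 Start and end populations of a pooled competition were compared by 100-nucleotide paired-end sequencing of gene amplicons. The Saccharomyces cerevisiae strains carried tRNA-Arg(CCU) gene variants at the native genomic locus, synthesised with a 3% per-site mutation rate at 69 sites, and competed in YPD at 37°C for 24 hours in six parallel replicates. Darwinian fitness relative to wild type was based on the change in genotype frequencies. Genotypes required ≥ 100 starting reads, and estimates < 0.5 were set to 0.5.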

Variant	yeast fitness
G12A A40C C66U	0.532
G12A C33U C46A C55G	≤ 0.5
G12A C33U A36C G51C A57U	≤ 0.5
C11U G50A C66A	≤ 0.5
G12A C30U U47A G67C	≤ 0.5
G12A A14U C66A A70G	≤ 0.5
G12A A21C G23A C46G U53C	≤ 0.5
G12A G25A C27U	0.596
G12A A40C A65C	0.655
G12A A20G G48A	0.63
G12A C22G C27A	0.663
C11U G12A C31U U53C A69U	≤ 0.5
G12A C34U A37U G41A G50C	0.561
G12A A37U	0.653
C11U G18A G41C	≤ 0.5
G12A A45U	1.03
G12A A45G	0.953
G12A A20G U28A C55A G56A	0.537
C11U G39C	0.68
C11U G18C C24G C46A	0.537
G12A A15G C27A	≤ 0.5

Variant	yeast fitness
G12A A14G C24G C31U C55A	≤ 0.5
C11U G50A G63A A65U	≤ 0.5
C11U U32A C34U	≤ 0.5
G12A A20C U28C	0.664
C11U G44C	0.974
C11U G44A	1.03
C11U U64G	0.739
C11U U16C U26C A45C C46U	≤ 0.5
G12A C27G G50A	≤ 0.5
C11U G58C	0.925
C11U U19A	0.992
G12A C33G A36C A37G G44A	≤ 0.5
G12A A15G C24A A36U C61U G67U	0.761
G12A A40U A45G C60A	≤ 0.5
C11U G39C C46U	0.756
C11U G12A C24U C34G	≤ 0.5
G12A C29G C66U	0.574
G12A C24U G41A	0.544
G12A C22G C24A G38A	≤ 0.5
C11U G44A C62U	0.762
C11U G12A A14G U53C	≤ 0.5

Variant	yeast fitness
G12A C24G C62G	≤ 0.5
G12A C29A C60U	≤ 0.5
G12A A45G C62U	0.531
G12A C29U U35A G44C C61A	≤ 0.5
C11U U26A C60A	≤ 0.5
C11U U59A C60U	0.543
C11U U13A A57U U64G A65G	≤ 0.5
G12A C30U A40U C49A G56A A57U	≤ 0.5
C11U U13A G48A	0.59
G12A C24U G25A C30U C46A	0.571
C11U U19A A42G U59A C60U	≤ 0.5
G12A C30G U59A	≤ 0.5
C11U U28C G44C U64C	≤ 0.5
G12A A20G A45U C49G A57U	≤ 0.5
G12A C22A C24A A65U	≤ 0.5
C11U G51C	0.718
G12A A15C C46G G58C C61A	≤ 0.5
G12A A15G C29G G48A C62U C66U	≤ 0.5
G12A A20G A21G C22G	≤ 0.5
G12A C46G A70G	0.703
C11U U19A A37C A40C G63A	≤ 0.5

Variant	yeast fitness
C11U U26A A36U A65U	≤ 0.5
G12A A15G G25C C30G G67C	≤ 0.5
C11U U47A	0.808
C11U U13A C22G C24A C46G C55U	≤ 0.5
G12A A65G	0.98
G12A A65U	0.861
C11U U13A A40C U64C	≤ 0.5
G12A C24G U26G G39C C49G A65G	≤ 0.5
G12A C24U C55G A70U	0.531
G12A G25C C60U A69C	≤ 0.5
C11U U19A G41A C60G A65G	≤ 0.5
C11U G25C A40U C49U	≤ 0.5
G12A C55A A65C	≤ 0.5
G12A C30U U32G A36U G39C G50C	≤ 0.5
G12A C34G	0.644
C11U G25C C29G A43G C49G	0.546
C11U U16C C33A U53C C66G G67U	≤ 0.5
C11U G18A A36U G48C	≤ 0.5
C11U U16C U28C A43C	≤ 0.5
C11U U54C G56A	≤ 0.5
C11U G56A G67U	0.526

Reference: the RNAGym collection of RNA variant scans (doi:10.1126/science.aae0568)
